Source: paper PMC3128788 (Nuclear medicine and biology, 2011)
Where “and” joins values, the source holds several entries; their conditions need not be identical. Equal values may be shown once. Marks after values point to notes of the source that are not given here.

How the values were obtained:
[1] = assay type: in vivo, male Sprague Dawley rats; conditions: for Blood %ID/gram, 5 min CycA / Bone %ID/gram, 5 min CycA / Fat %ID/gram, 5 min CycA / Kidney %ID/gram, 5 min CycA / Liver %ID/gram, 5 min CycA / Lung %ID/gram, 5 min CycA / Muscle %ID/gram, 5 min CycA / Total brain %ID/gram, 5 min CycA / Blood %ID/gram, 30 min CycA / Bone %ID/gram, 30 min CycA / Fat %ID/gram, 30 min CycA / Kidney %ID/gram, 30 min CycA / Liver %ID/gram, 30 min CycA / Lung %ID/gram, 30 min CycA / Muscle %ID/gram, 30 min CycA / Total brain %ID/gram, 30 min CycA: CycA […] mg/kg i.v. 30 min before tracer; for Blood %ID/gram, 5 min CycA / Bone %ID/gram, 5 min CycA / Fat %ID/gram, 5 min CycA / Kidney %ID/gram, 5 min CycA / Liver %ID/gram, 5 min CycA / Lung %ID/gram, 5 min CycA / Muscle %ID/gram, 5 min CycA / Total brain %ID/gram, 5 min CycA / Blood %ID/gram, 5 min No Rx / Bone %ID/gram, 5 min No Rx / Fat %ID/gram, 5 min No Rx / Kidney %ID/gram, 5 min No Rx / Liver %ID/gram, 5 min No Rx / Lung %ID/gram, 5 min No Rx / Muscle %ID/gram, 5 min No Rx / Total brain %ID/gram, 5 min No Rx: 5 min post-injection; for Blood %ID/gram, 30 min CycA / Bone %ID/gram, 30 min CycA / Fat %ID/gram, 30 min CycA / Kidney %ID/gram, 30 min CycA / Liver %ID/gram, 30 min CycA / Lung %ID/gram, 30 min CycA / Muscle %ID/gram, 30 min CycA / Total brain %ID/gram, 30 min CycA / Blood %ID/gram, 30 min No Rx / Bone %ID/gram, 30 min No Rx / Fat %ID/gram, 30 min No Rx / Kidney %ID/gram, 30 min No Rx / Liver %ID/gram, 30 min No Rx / Lung %ID/gram, 30 min No Rx / Muscle %ID/gram, 30 min No Rx / Total brain %ID/gram, 30 min No Rx: 30 min post-injection; for Blood %ID/gram, 5 min No Rx / Bone %ID/gram, 5 min No Rx / Fat %ID/gram, 5 min No Rx / Kidney %ID/gram, 5 min No Rx / Liver %ID/gram, 5 min No Rx / Lung %ID/gram, 5 min No Rx / Muscle %ID/gram, 5 min No Rx / Total brain %ID/gram, 5 min No Rx / Blood %ID/gram, 30 min No Rx / Bone %ID/gram, 30 min No Rx / Fat %ID/gram, 30 min No Rx / Kidney %ID/gram, 30 min No Rx / Liver %ID/gram, 30 min No Rx / Lung %ID/gram, 30 min No Rx / Muscle %ID/gram, 30 min No Rx / Total brain %ID/gram, 30 min No Rx: control rats, i.v.; for Bone activity levels from 5 min to 30 min (metabolic defluorination): normal rats; for Blood CycA:No Rx / Bone CycA:No Rx / Fat CycA:No Rx / Kidney CycA:No Rx / Liver CycA:No Rx / Lung CycA:No Rx / Muscle CycA:No Rx / Total brain CycA:No Rx: ratio of tracer uptake in CycA versus control group 30 min post injection
[2] = target: D3 dopamine receptors (transfected HEK cells) (Homo sapiens, UniProt P35462); experiment: Whole cell forskolin-dependent adenylyl cyclase inhibition assay, D3; assay type: cell-based; conditions: for Functional classification at D3 dopamine receptors: compared to quinpirole; for %IA D3: intrinsic activity, compared to the full agonist quinpirole
[3] = target: D2 dopamine receptors (transfected HEK cells) (Homo sapiens, UniProt P14416); experiment: Whole cell forskolin-dependent adenylyl cyclase inhibition assay, D2; assay type: cell-based; conditions: intrinsic activity
How it was run: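 Transfected HEK cells were prelabelled with 2,8-3H-adenine in serum-free medium for 75 min at 37 °C. They were then incubated with test compound in serum-free medium containing 0.1 mM 3-isobutyl-1-methylxanthine for 20 min at 37 °C. The reaction was stopped with a solution of 10% trichloroacetic acid and 1 mM cyclic AMP, and accumulated 3H-cyclic AMP was measured.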

[4] = target: human D3 dopamine receptors expressed in HEK 293 cells (Homo sapiens, UniProt P35462); experiment: Dopamine receptor filtration binding assay, [125I]-IABN competition, D3
Sequence of human D3 dopamine receptors expressed in HEK 293 cells (P35462 whole entry): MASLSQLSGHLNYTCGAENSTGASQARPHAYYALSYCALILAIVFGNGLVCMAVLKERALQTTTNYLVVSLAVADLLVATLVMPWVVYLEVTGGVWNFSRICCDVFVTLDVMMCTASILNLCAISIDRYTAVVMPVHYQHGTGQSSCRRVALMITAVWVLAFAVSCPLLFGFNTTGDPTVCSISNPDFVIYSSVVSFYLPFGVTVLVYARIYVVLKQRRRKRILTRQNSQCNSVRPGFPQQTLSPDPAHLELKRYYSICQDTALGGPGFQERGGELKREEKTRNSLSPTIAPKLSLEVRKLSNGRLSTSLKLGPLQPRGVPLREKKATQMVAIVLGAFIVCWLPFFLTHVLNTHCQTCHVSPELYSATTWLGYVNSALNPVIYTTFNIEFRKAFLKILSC

Sequence of D3 dopamine receptors (transfected HEK cells) (P35462 whole entry): as above
Sequence of D2 dopamine receptors (transfected HEK cells) (P14416 whole entry): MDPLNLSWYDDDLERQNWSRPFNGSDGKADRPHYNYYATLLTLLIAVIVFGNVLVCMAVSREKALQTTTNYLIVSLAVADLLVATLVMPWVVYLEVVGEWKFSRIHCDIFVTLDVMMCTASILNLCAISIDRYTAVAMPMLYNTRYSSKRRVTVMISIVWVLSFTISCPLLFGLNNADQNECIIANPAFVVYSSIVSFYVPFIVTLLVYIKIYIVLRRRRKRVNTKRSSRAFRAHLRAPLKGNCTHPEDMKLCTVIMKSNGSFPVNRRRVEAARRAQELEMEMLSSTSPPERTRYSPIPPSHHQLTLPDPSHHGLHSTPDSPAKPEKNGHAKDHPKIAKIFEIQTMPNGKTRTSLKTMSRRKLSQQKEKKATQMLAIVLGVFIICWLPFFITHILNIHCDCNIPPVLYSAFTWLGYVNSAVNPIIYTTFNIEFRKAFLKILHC

Structure (SMILES): O=C(NCCCCN1CCN(c2ccccc2OCC[18F])CC1)c1ccc(-c2ccsc2)cc1 [[^18F]9, N-(4-(4-(2-(2-[^18F]fluoroethoxy)phenyl)piperazin-1-yl)butyl)-4-(thiophen-3-yl)benzamide]
- Blood %ID/gram, 5 min CycA [1]: 0.098 ± 0.009 %ID/gram
- Bone %ID/gram, 5 min CycA [1]: 0.162 ± 0.030 g %ID/gram
- Fat %ID/gram, 5 min CycA [1]: 0.046 ± 0.028 %ID/gram
- Kidney %ID/gram, 5 min CycA [1]: 1.913 ± 0.037 %ID/gram
- Liver %ID/gram, 5 min CycA [1]: 1.478 ± 0.336 %ID/gram
- Lung %ID/gram, 5 min CycA [1]: 3.356 ± 0.261 %ID/gram
- Muscle %ID/gram, 5 min CycA [1]: 0.097 ± 0.0417 %ID/gram
- Total brain %ID/gram, 5 min CycA [1]: 0.725 ± 0.022 %ID/gram
- Blood %ID/gram, 30 min CycA [1]: 0.109 ± 0.019 %ID/gram
- Bone %ID/gram, 30 min CycA [1]: 0.143 ± 0.016 %ID/gram
- Fat %ID/gram, 30 min CycA [1]: 0.093 ± 0.017 %ID/gram
- Kidney %ID/gram, 30 min CycA [1]: 1.397 ± 0.260 %ID/gram
- Liver %ID/gram, 30 min CycA [1]: 1.039 ± 0.124 %ID/gram
- Lung %ID/gram, 30 min CycA [1]: 1.063 ± 0.182 %ID/gram
- Muscle %ID/gram, 30 min CycA [1]: 0.108 ± 0.014 %ID/gram
- Total brain %ID/gram, 30 min CycA [1]: 0.504 ± 0.023 %ID/gram
- Blood %ID/gram, 5 min No Rx [1]: 0.082 ± 0.027 %ID/gram
- Bone %ID/gram, 5 min No Rx [1]: 0.253 ± 0.001 %ID/gram
- Fat %ID/gram, 5 min No Rx [1]: 0.028 ± 0.003 %ID/gram
- Kidney %ID/gram, 5 min No Rx [1]: 2.485 ± 0.608 %ID/gram
- Liver %ID/gram, 5 min No Rx [1]: 1.430 ± 0.221 %ID/gram
- Lung %ID/gram, 5 min No Rx [1]: 4.026 ± 1.177 %ID/gram
- Muscle %ID/gram, 5 min No Rx [1]: 0.083 ± 0.009 %ID/gram
- Total brain %ID/gram, 5 min No Rx [1]: 0.118 ± 0.001 %ID/gram
- Blood %ID/gram, 30 min No Rx [1]: 0.104 ± 0.010 %ID/gram
- Bone %ID/gram, 30 min No Rx [1]: 0.220 ± 0.0494 %ID/gram
- Fat %ID/gram, 30 min No Rx [1]: 0.091 ± 0.0029 %ID/gram
- Kidney %ID/gram, 30 min No Rx [1]: 1.363 ± 0.0359 %ID/gram
- Liver %ID/gram, 30 min No Rx [1]: 1.162 ± 0.1400 %ID/gram
- Lung %ID/gram, 30 min No Rx [1]: 1.313 ± 0.3574 %ID/gram
- Muscle %ID/gram, 30 min No Rx [1]: 0.083 ± 0.0139 %ID/gram
- Total brain %ID/gram, 30 min No Rx [1]: 0.095 ± 0.0208 %ID/gram
- Bone activity levels from 5 min to 30 min (metabolic defluorination) [1]: No accumulation
- Blood CycA:No Rx [1]: 1.05
- Bone CycA:No Rx [1]: 0.65
- Fat CycA:No Rx [1]: 1.02
- Kidney CycA:No Rx [1]: 1.03
- Liver CycA:No Rx [1]: 0.89
- Lung CycA:No Rx [1]: 0.81
- Muscle CycA:No Rx [1]: 1.24
- Total brain CycA:No Rx [1]: 5.33 ^h

Structure (SMILES): O=C(NCCCCN1CCN(c2ccccc2OCCF)CC1)c1ccc(-c2ccsc2)cc1 [Compound 9, N-(4-(4-(2-(2-fluoroethoxy)phenyl)piperazin-1-yl)butyl)-4-(thiophen-3-yl)benzamide]
- Functional classification at D3 dopamine receptors [2]: weak partial agonist
- %IA D3 [2]: 34.4 ± 1.7%
- %IA D2 [3]: 29.3 ± 7.3%

Structure (SMILES): CN(C)c1ccc(C(=O)NCCCCN2CCN(c3ccccc3OCCF)CC2)cc1 [Compound 8, 4-(dimethylamino)-N-(4-(4-(2-(2-fluoroethoxy)phenyl)piperazin-1-yl)butyl)benzamide]
- Functional classification at D3 dopamine receptors [2]: partial agonist
- %IA D3 [2]: 64.5 ± 8.3% and 64.5 ± 8%
- %IA D2 [3]: 66.3 ± 1%
- D3 (Ki) ([4]; mean Ki ± S.E.M., [125I]-IABN, HEK 293 membranes, unit printed in b5 only): subnanomolar
- D2:D3 selectivity ratio ([4]; selectivity for D3 versus D2 receptors): 23

Structure (SMILES): CN(C)c1ccc(C(=O)NCCCCN2CCN(c3ccccc3OCC[18F])CC2)cc1 [[^18F]8, 4-(dimethylamino)-N-(4-(4-(2-(2-[^18F]fluoroethoxy)phenyl)piperazin-1-yl)butyl)benzamide]
- Blood %ID/gram, 5 min CycA [1]: 0.109 ± 0.009 %ID/gram
- Bone %ID/gram, 5 min CycA [1]: 0.288 ± 0.008 %ID/gram
- Fat %ID/gram, 5 min CycA [1]: 0.116 ± 0.004 %ID/gram
- Kidney %ID/gram, 5 min CycA [1]: 2.235 ± 0.175 %ID/gram
- Liver %ID/gram, 5 min CycA [1]: 1.770 ± 0.584 %ID/gram
- Lung %ID/gram, 5 min CycA [1]: 1.893 ± 0.158 %ID/gram
- Muscle %ID/gram, 5 min CycA [1]: 0.184 ± 0.014 %ID/gram
- Total brain %ID/gram, 5 min CycA [1]: 0.895 ± 0.063 %ID/gram
- Blood %ID/gram, 30 min CycA [1]: 0.062 ± 0.018 %ID/gram
- Bone %ID/gram, 30 min CycA [1]: 0.599 ± 0.152 %ID/gram
- Fat %ID/gram, 30 min CycA [1]: 0.115 ± 0.030 %ID/gram
- Kidney %ID/gram, 30 min CycA [1]: 2.548 ± 0.490 %ID/gram
- Liver %ID/gram, 30 min CycA [1]: 2.431 ± 0.365 %ID/gram
- Lung %ID/gram, 30 min CycA [1]: 1.154 ± 0.102 %ID/gram
- Muscle %ID/gram, 30 min CycA [1]: 0.154 ± 0.038 %ID/gram
- Total brain %ID/gram, 30 min CycA [1]: 0.970 ± 0.077 %ID/gram
- Increase in brain uptake after CycA administration at 5 min ([1]; CycA pretreated versus control rats, 5 min post injection): 5.0 fold
- Blood %ID/gram, 5 min No Rx [1]: 0.079 ± 0.006 %ID/gram
- Bone %ID/gram, 5 min No Rx [1]: 0.490 ± 0.033 %ID/gram
- Fat %ID/gram, 5 min No Rx [1]: 0.101 ± 0.046 %ID/gram
- Kidney %ID/gram, 5 min No Rx [1]: 2.939 ± 0.544 %ID/gram
- Liver %ID/gram, 5 min No Rx [1]: 2.124 ± 0.113 %ID/gram
- Lung %ID/gram, 5 min No Rx [1]: 2.432 ± 0.211 %ID/gram
- Muscle %ID/gram, 5 min No Rx [1]: 0.099 ± 0.007 %ID/gram
- Total brain %ID/gram, 5 min No Rx [1]: 0.178 ± 0.030 %ID/gram
- Blood %ID/gram, 30 min No Rx [1]: 0.046 ± 0.008 %ID/gram
- Bone %ID/gram, 30 min No Rx [1]: 0.882 ± 0.153 %ID/gram
- Fat %ID/gram, 30 min No Rx [1]: 0.095 ± 0.017 %ID/gram
- Kidney %ID/gram, 30 min No Rx [1]: 2.710 ± 0.235 %ID/gram
- Liver %ID/gram, 30 min No Rx [1]: 2.134 ± 0.313 %ID/gram
- Lung %ID/gram, 30 min No Rx [1]: 1.553 ± 0.179 %ID/gram
- Muscle %ID/gram, 30 min No Rx [1]: 0.111 ± 0.006 %ID/gram
- Total brain %ID/gram, 30 min No Rx [1]: 0.180 ± 0.006 %ID/gram
- Bone activity levels from 5 min to 30 min (metabolic defluorination) [1]: two-fold increase
- Blood CycA:No Rx [1]: 1.35
- Bone CycA:No Rx [1]: 0.68
- Fat CycA:No Rx [1]: 1.20
- Kidney CycA:No Rx [1]: 0.94
- Liver CycA:No Rx [1]: 1.14
- Lung CycA:No Rx [1]: 0.74
- Muscle CycA:No Rx [1]: 1.38
- Total brain CycA:No Rx [1]: 5.38 ^g
